Test results as given in PMC11665415 (Neurobiology of Pain, 2024).
“Also recorded” adds a separate entry of the source. Like-named read-outs stand apart in the source and are kept apart here.

Tests used:
SH-SY5Y cells = SH-SY5Y cells treated at 5 µM; ref Drewry et al., 2022; cited from earlier work
[1] = test system: voltage-gated sodium channels; assay type: cell-based, rat; settings: for Effect on density of sodium currents: acute application
viral entry = settings: 1 µM, multiple cell types; ref Drewry et al., 2022; cited from earlier work
[2] = Snapshot/standard pharmacokinetics in CD-1 mice; assay type: in vivo, mouse; settings: for half-life: male, CD-1, mouse, plasma
[3] = Snapshot pharmacokinetics in Balb/C mice; assay type: in vivo, mouse; settings: 10 or 30 mg/kg IP or PO, up to five hours after dosing
potassium channels = assay: Whole-cell patch-clamp recordings of total potassium currents; assay type: cell-based, rat
Method in brief: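 Rat DRG neurons cultured in medium with 10 % FBS and 15 ng/ml NGF, on poly-D-lysine/laminin-coated coverslips at 37 °C, 5 % CO₂, and used within 24 h. Whole-cell patch clamp with test compound (10 µM) or 0.1 % DMSO in the external solution. Current density–voltage and peak current density (pA/pF) given as mean ± SEM.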

naïve mice [4] = assay: Rotarod test of motor coordination in naïve mice; assay type: in vivo, mouse; settings: male and female naïve mice, 30 mg/kg IP
Method in brief: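 Naïve male and female mice received test compound at 30 mg/kg IP, dissolved in 30 % DMSO. Motor coordination measured on the rotarod. A mouse that fell was placed back on the cylinder and the session continued.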

[5] = test system: capsaicin-induced mechanical allodynia; assay: Capsaicin pain model, mechanical allodynia; assay type: in vivo, mouse; settings: 30 mg/kg IP
Method in brief: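 Mice got intraplantar capsaicin (12 µg in 10 µL; vehicle 80 % saline, 10 % ethanol, 10 % Tween80) in the left footpad under isoflurane. One h later: single IP dose of test compound at 30 mg/kg or vehicle (30 % DMSO). 50 % paw withdrawal threshold by von Frey up-down method, baseline then 0–4 h post-dose. AUC over 0–4 h. n = 8 per sex. Two-way ANOVA with Tukey; one-way ANOVA with Dunnett for AUC.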

[6] = test system: SNI-induced cold allodynia; assay: Spared nerve injury; assay type: in vivo, mouse; settings: for SNI-induced cold allodynia, AUC between 0 and 6 h: day 28 post-SNI
naïve mice [7] = assay: Mechanical and cold sensitivity in naïve mice; assay type: in vivo, mouse; settings: male and female naïve mice, 30 mg/kg IP
Method in brief: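 Naïve male and female mice got test compound at 30 mg/kg IP in 30 % DMSO, with a 1 h wait before testing. Mechanical sensitivity measured with von Frey filaments by the up-down method. Cold sensitivity measured by applying an acetone drop to the hind paw.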

[8] = test system: SNI-induced mechanical allodynia; assay: Spared nerve injury; assay type: in vivo, mouse
Method in brief: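 On day 28 after spared nerve injury, 50 % paw withdrawal threshold measured by von Frey up-down method, at baseline and from 0 to 6 h after a single IP injection. Doses: 3, 10 and 30 mg/kg in males; 30 mg/kg in females; vehicle 30 % DMSO. AUC over 0–6 h. n = 8. Two-way ANOVA with Tukey; one-way ANOVA with Dunnett.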

[9] = test system: voltage-gated calcium channels; assay type: cell-based, rat
PIKfyve = settings: 403 wild-type human kinases; ref Drewry et al., 2022; cited from earlier work

Molecule: Cc1cccc(/C=N/Nc2cc(N3CCOCC3)nc(OCCc3ccccn3)n2)c1 [apilimod, reference compound]
- Lysosomal homeostasis (SH-SY5Y cells): impacted lysosomal homeostasis

Molecule: COc1c([C@H]2[C@H](C(=O)Nc3ccnc(C(N)=O)c3)O[C@@](C)(C(F)(F)F)[C@H]2C)ccc(F)c1F [VX-548, reference compound]
- Activation k ([1]; VX-548 5 nM, DMSO control 3.70 ± 0.39): 6.18 ± 0.88
- Fast inactivation k ([1]; VX-548 5 nM, DMSO control −12.25 ± 1.08): −9.98 ± 0.99
- Activation V0.5 (mV) ([1]; VX-548 5 nM, DMSO control −24.61 ± 0.44): −19.51 ± 0.98 mV
- Fast inactivation V0.5 (mV) ([1]; VX-548 5 nM, DMSO control −52.39 ± 1.14): −59.85 ± 1.10 mV
- IV curve Peak/density (pA/pF) ([1]; VX-548 5 nM, DMSO control −358.2 ± 32.87): −200.5 ± 35.37 pA/pF

Molecule: ProTxII [reference compound]
- Activation k ([1]; ProTxII 5 nM, DMSO control 4.25 ± 0.42): 4.17 ± 0.49
- Fast inactivation k ([1]; ProTxII 5 nM, DMSO control −11.11 ± 0.74): −11.11 ± 1.15
- Activation V0.5 (mV) ([1]; ProTxII 5 nM, DMSO control −20.48 ± 0.48): −14.89 ± 0.57 mV
- Fast inactivation V0.5 (mV) ([1]; ProTxII 5 nM, DMSO control −47.42 ± 0.79): −53.17 ± 1.24 mV
- IV curve Peak/density (pA/pF) ([1]; ProTxII 5 nM, DMSO control −533.2 ± 42.99): −207.3 ± 57.12 pA/pF

Molecule: CN(C)CC#Cc1ccc2[nH]c3c(c2c1)-c1nc(N)ncc1CCC3 [SGC-PIKFYVE-1]
- Voltage-dependence of activation ([1]; 10 µM, compared to the vehicle): remained unchanged
- Hyperpolarizing shift in the voltage-dependence of inactivation ([1]; 10 µM, vs vehicle): 4 mV
- Activation k ([1]; SGC-PIKFYVE-1 1 µM, DMSO control 4.93 ± 0.44): 6.54 ± 0.66
- Fast inactivation k ([1]; SGC-PIKFYVE-1 1 µM, DMSO control −13.64 ± 1.53): −14.49 ± 1.69
- Activation V0.5 (mV) ([1]; SGC-PIKFYVE-1 1 µM, DMSO control −21.776 ± 0.50): −21.09 ± 0.74 mV
- Fast inactivation V0.5 (mV) ([1]; SGC-PIKFYVE-1 1 µM, DMSO control −53.6 ± 1.56): −51.69 ± 1.67 mV
- Activation k ([1]; SGC-PIKFYVE-1 10 µM, ProTxII set (Fig. 1), DMSO control 4.25 ± 0.42): 4.89 ± 0.56
- Fast inactivation k ([1]; SGC-PIKFYVE-1 10 µM, ProTxII set (Fig. 1), DMSO control −11.11 ± 0.74): −10.32 ± 0.73
- Activation V0.5 (mV) ([1]; SGC-PIKFYVE-1 10 µM, ProTxII set (Fig. 1), DMSO control −20.48 ± 0.48): −20.11 ± 0.63 mV
- Fast inactivation V0.5 (mV) ([1]; SGC-PIKFYVE-1 10 µM, ProTxII set (Fig. 1), DMSO control −47.42 ± 0.79): −51.51 ± 0.79 mV
- IV curve Peak/density (pA/pF) ([1]; SGC-PIKFYVE-1 10 µM, ProTxII set (Fig. 1), DMSO control −533.2 ± 42.99): −348.7 ± 38.42 pA/pF
- Activation k ([1]; SGC-PIKFYVE-1 10 µM, VX-548 set (Fig. 2), DMSO control 3.70 ± 0.39): 3.73 ± 0.47
- Fast inactivation k ([1]; SGC-PIKFYVE-1 10 µM, VX-548 set (Fig. 2), DMSO control −12.25 ± 1.08): −10.25 ± 1.63
- Activation V0.5 (mV) ([1]; SGC-PIKFYVE-1 10 µM, VX-548 set (Fig. 2), DMSO control −24.61 ± 0.44): −20.18 ± 0.55 mV
- Fast inactivation V0.5 (mV) ([1]; SGC-PIKFYVE-1 10 µM, VX-548 set (Fig. 2), DMSO control −52.39 ± 1.14): −58.85 ± 1.79 mV
- IV curve Peak/density (pA/pF) ([1]; SGC-PIKFYVE-1 10 µM, VX-548 set (Fig. 2), DMSO control −358.2 ± 32.87): −189.7 ± 47.11 pA/pF
- Effect on density of sodium currents ([1]; 1 µM): but not at 1 µM
- Effect on density of sodium currents ([1]; 10 µM): decrease in the density of sodium currents
- Viral entry (viral entry): inhibited viral entry
- Oral bioavailability and in vivo stability (snapshot PK) ([2]; CD-1 mice, 10 mg/kg IP or PO, five-hour time course): exhibited oral bioavailability and remained relatively stable in vivo
- Detectability in plasma over twenty-four hours ([2]; CD-1 mice, 10 mg/kg IP or PO, no time points between 8 and 24 h): no longer detectable after eight hours
- Adverse effects / tolerability ([2]; CD-1 mice, 30 mg/kg): did not induce any adverse effects; also recorded: well tolerated
- Detectability in plasma over twenty-four hours ([2]; CD-1 mice, 30 mg/kg IP or PO): not detectable after eight hours
- Plasma concentration relative to cellular affinity for PIKfyve ([2]; CD-1 mice, 30 mg/kg twice daily (BID) IP or PO): well above its cellular affinity for PIKfyve
- half-life ([2]; ip): ~210 min
- half-life ([2]; po, 30 mg/kg): 210 min
- Plasma concentration relative to cellular affinity for PIKfyve [3]: maintained well above the cellular affinity for PIKfyve
- IK+ current or peak densities (potassium channels; acute treatment, 10 μM, vs 0.1 % DMSO): did not alter
- IV curve Peak/density (pA/pF) (potassium channels; total potassium currents, SGC-PIKFYVE-1 10 µM, DMSO control 184.90 ± 17.17): 213.92 ± 21.52 pA/pF
- Lysosomal homeostasis (SH-SY5Y cells): impacted lysosomal homeostasis
- Motor coordination (rotarod) (naïve mice [4]): did not induce changes
- Capsaicin-induced nociceptive behaviors ([5]; female mice): able to reduce the nociceptive behaviors
- Duration of reduction of capsaicin-induced allodynia ([5]; male mice, 1 h after intraplantar capsaicin): 2 h
- SNI-induced cold allodynia ([6]; female mice, 30 mg/kg IP): reduced
- SNI-induced cold allodynia, AUC between 0 and 6 h ([6]; female mice, 30 mg/kg IP): reversed SNI-induced cold allodynia
- SNI-induced cold allodynia, AUC between 0 and 6 h ([6]; male mice, 30 mg/kg IP): reversed SNI-induced cold allodynia
- SNI-induced cold allodynia ([6]; male mice, 3, 10 and 30 mg/kg IP): reduced SNI-induced cold allodynia for six hours in a dose-dependent manner
- Mechanical and cold sensitivity (naïve mice [7]): did not induce changes
- SNI-induced tactile allodynia ([8]; female mice, 30 mg/kg IP): reduced SNI-induced tactile
- Antiallodynic effect (AUC 0-6 h), dose dependence ([8]; male neuropathic mice, 3, 10 and 30 mg/kg IP): dose-dependent
- Paw mechanical withdrawal threshold ([8]; male neuropathic mice, single IP injection 30 mg/kg, day 28 post-SNI): increase of the paw mechanical withdrawal threshold for four hours
- Calcium current density and peak current ([9]; 10 µM, vs 0.1 % DMSO): unaffected
- Fast inactivation k ([9]; total calcium currents, SGC-PIKFYVE-1 10 µM, DMSO control 0.99 ± 0.01): 0.98 ± 0.02
- Activation k ([9]; total calcium currents, SGC-PIKFYVE-1 10 µM, DMSO control 5.99 ± 0.64): 5.73 ± 0.58
- Activation V0.5 (mV) ([9]; total calcium currents, SGC-PIKFYVE-1 10 µM, DMSO control −4.68 ± 0.73): −4.31 ± 0.67 mV
- Fast inactivation V0.5 (mV) ([9]; total calcium currents, SGC-PIKFYVE-1 10 µM, DMSO control −36.91 ± 0.73): −34.76 ± 1.79 mV
- IV curve Peak/density (pA/pF) ([9]; total calcium currents, SGC-PIKFYVE-1 10 µM, DMSO control −107.71 ± 14.20): −113.06 ± 13.24 pA/pF
- Kinome selectivity (PIKfyve): highly selective for PIKfyve
